{
  "source": "ChEMBL document CHEMBL5260840",
  "about": "(J Med Chem, 2019)",
  "key": {"A204": {"test_system": "A204", "assay": "Antiproliferative activity against human A204 cells assessed as inhibition of cell growth incubated for 7 days by CellTiterGlo assay", "type": "functional, cell-based", "settings": "A204, 168 h"}, "[1]": {"biological_target": "T1, Protein cereblon/Bromodomain-containing protein 9 (Homo sapiens) (UniProt Q9H8M2+Q96SW2)", "T1 sequence (Q96SW2 whole entry, looked up)": "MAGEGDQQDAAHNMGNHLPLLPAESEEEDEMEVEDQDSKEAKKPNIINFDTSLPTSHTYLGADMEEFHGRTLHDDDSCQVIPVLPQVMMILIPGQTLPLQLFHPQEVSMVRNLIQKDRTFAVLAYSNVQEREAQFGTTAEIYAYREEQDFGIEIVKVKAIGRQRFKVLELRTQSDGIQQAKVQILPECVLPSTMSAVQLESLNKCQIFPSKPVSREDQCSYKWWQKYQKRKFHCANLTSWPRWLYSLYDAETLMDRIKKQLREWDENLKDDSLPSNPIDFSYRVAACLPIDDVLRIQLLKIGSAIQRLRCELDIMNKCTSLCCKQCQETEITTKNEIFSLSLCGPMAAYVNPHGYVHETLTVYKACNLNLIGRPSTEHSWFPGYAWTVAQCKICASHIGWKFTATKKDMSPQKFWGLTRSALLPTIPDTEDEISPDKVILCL", "T1 sequence (Q9H8M2 whole entry, looked up)": "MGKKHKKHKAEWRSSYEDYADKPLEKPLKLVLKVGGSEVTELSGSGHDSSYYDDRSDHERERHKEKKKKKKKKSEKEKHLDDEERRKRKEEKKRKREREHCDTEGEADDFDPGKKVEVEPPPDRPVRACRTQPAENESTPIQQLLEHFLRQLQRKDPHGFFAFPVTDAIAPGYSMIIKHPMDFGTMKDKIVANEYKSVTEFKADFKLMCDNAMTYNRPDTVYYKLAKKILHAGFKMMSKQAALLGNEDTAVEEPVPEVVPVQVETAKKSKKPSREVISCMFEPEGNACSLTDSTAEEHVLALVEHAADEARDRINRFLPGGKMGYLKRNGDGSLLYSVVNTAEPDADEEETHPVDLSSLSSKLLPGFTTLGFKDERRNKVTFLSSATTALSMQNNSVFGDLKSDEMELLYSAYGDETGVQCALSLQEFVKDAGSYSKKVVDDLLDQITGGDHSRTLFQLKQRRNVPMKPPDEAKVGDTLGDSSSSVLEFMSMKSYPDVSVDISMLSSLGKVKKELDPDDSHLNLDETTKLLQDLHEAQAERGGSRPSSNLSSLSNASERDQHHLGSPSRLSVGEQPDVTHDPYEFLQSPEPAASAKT", "assay": "PROTAC activity at CRBN/BRD9 in human HeLa cells assessed as remaining BRD9 protein level at 1 uM incubated for 4 hrs by Western blot analysis relative to control", "type": "cell-based", "how_it_was_run": "(§1)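 Cells given 1 µM compound before harvest: HeLa 4 h, RI-1 2 h and 8 h. BRD9, BRD7 and β-actin detected by Western blot; band intensities quantified.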"}, "[2]": {"biological_target": "T1, Protein cereblon/Bromodomain-containing protein 9 (Homo sapiens)", "assay": "PROTAC activity at CRBN/BRD9 in human HeLa cells assessed as remaining BRD9 protein level at 1 uM incubated for 16 hrs by Western blot analysis relative to control", "type": "cell-based", "how_it_was_run": "(§2)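 HeLa cells given 1 µM compound for 16 h before harvest. BRD9, BRD7 and β-actin detected by Western blot; band intensities quantified.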"}, "[3]": {"biological_target": "T2, Protein cereblon/Bromodomain-containing protein 7 (Homo sapiens) (UniProt Q9NPI1+Q96SW2)", "T2 sequence (Q96SW2 whole entry, looked up)": "as the sequence (Q96SW2 whole entry, looked up) above", "T2 sequence (Q9NPI1 whole entry, looked up)": "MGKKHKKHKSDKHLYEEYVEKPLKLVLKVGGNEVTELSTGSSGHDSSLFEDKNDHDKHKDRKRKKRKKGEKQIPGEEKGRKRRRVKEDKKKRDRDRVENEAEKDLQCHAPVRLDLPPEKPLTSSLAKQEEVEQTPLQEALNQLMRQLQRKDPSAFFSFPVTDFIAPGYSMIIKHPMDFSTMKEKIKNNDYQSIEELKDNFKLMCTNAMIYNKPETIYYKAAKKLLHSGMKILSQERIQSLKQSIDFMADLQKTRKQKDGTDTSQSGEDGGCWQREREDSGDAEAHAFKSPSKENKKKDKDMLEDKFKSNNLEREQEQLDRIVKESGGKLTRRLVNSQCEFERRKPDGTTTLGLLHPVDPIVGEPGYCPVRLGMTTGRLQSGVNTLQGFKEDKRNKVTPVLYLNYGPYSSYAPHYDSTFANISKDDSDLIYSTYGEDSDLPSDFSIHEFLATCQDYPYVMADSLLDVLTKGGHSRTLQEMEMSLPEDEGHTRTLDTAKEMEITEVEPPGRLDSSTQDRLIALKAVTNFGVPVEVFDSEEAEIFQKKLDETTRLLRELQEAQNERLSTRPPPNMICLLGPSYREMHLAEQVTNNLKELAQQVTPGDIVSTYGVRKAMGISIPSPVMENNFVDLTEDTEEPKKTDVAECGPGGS", "assay": "PROTAC activity at CRBN/BRD7 in human HeLa cells assessed as remaining BRD7 protein level at 1 uM incubated for 4 hrs by Western blot analysis relative to control", "type": "cell-based", "how_it_was_run": "as §1"}, "[4]": {"biological_target": "T2, Protein cereblon/Bromodomain-containing protein 7 (Homo sapiens)", "assay": "PROTAC activity at CRBN/BRD7 in human HeLa cells assessed as remaining BRD7 protein level at 1 uM incubated for 16 hrs by Western blot analysis relative to control", "type": "cell-based", "how_it_was_run": "as §2"}, "[5]": {"biological_target": "T1, Protein cereblon/Bromodomain-containing protein 9 (Homo sapiens)", "assay": "PROTAC activity at CRBN/BRD9 in human Ri-1 cells assessed as remaining BRD9 protein level at 1 uM incubated for 2 hrs by Western blot analysis relative to control", "type": "cell-based", "how_it_was_run": "as §1"}, "[6]": {"biological_target": "T2, Protein cereblon/Bromodomain-containing protein 7 (Homo sapiens)", "assay": "PROTAC activity at CRBN/BRD7 in human Ri-1 cells assessed as remaining BRD7 protein level at 1 uM incubated for 2 hrs by Western blot analysis relative to control", "type": "cell-based", "how_it_was_run": "as §1"}, "[7]": {"biological_target": "T1, Protein cereblon/Bromodomain-containing protein 9 (Homo sapiens)", "assay": "PROTAC activity at CRBN/BRD9 in human Ri-1 cells assessed as remaining BRD9 protein level at 1 uM incubated for 8 hrs by Western blot analysis relative to control", "type": "cell-based", "how_it_was_run": "as §1"}, "[8]": {"biological_target": "T2, Protein cereblon/Bromodomain-containing protein 7 (Homo sapiens)", "assay": "PROTAC activity at CRBN/BRD7 in human Ri-1 cells assessed as remaining BRD7 protein level at 1 uM incubated for 8 hrs by Western blot analysis relative to control", "type": "cell-based", "how_it_was_run": "as §1"}, "[9]": {"biological_target": "Bromodomain-containing protein 4 (Homo sapiens) (UniProt O60885)"}, "[10]": {"biological_target": "T3, von Hippel-Lindau disease tumor suppressor/Bromodomain-containing protein 9 (Homo sapiens) (UniProt Q9H8M2+P40337)", "T3 sequence (P40337 whole entry, looked up)": "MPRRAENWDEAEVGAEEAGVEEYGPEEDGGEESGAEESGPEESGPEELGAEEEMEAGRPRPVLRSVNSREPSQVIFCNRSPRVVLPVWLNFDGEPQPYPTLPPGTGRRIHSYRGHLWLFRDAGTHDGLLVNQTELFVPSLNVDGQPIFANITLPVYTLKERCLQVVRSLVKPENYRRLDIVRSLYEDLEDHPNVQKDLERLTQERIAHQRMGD", "T3 sequence (Q9H8M2 whole entry, looked up)": "as the sequence (Q9H8M2 whole entry, looked up) above", "assay": "PROTAC activity at VHL/BRD9 in human HeLa cells assessed as remaining BRD9 protein level at 1 uM incubated for 16 hrs by Western blot analysis relative to control", "type": "cell-based", "how_it_was_run": "(§3)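 HeLa cells treated with compound for the stated time before harvest; BRD9, BRD7 and β-actin detected by Western blot with β-actin loading control; band intensities quantified.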"}, "[11]": {"biological_target": "T4, von Hippel-Lindau disease tumor suppressor/Bromodomain-containing protein 7 (Homo sapiens) (UniProt Q9NPI1+P40337)", "T4 sequence (P40337 whole entry, looked up)": "as the sequence (P40337 whole entry, looked up) above", "T4 sequence (Q9NPI1 whole entry, looked up)": "as the sequence (Q9NPI1 whole entry, looked up) above", "assay": "PROTAC activity at VHL/BRD7 in human HeLa cells assessed as remaining BRD7 protein level at 1 uM incubated for 4 hrs by Western blot analysis relative to control", "type": "cell-based"}, "[12]": {"biological_target": "T4, von Hippel-Lindau disease tumor suppressor/Bromodomain-containing protein 7 (Homo sapiens)", "assay": "PROTAC activity at VHL/BRD7 in human HeLa cells assessed as remaining BRD7 protein level at 1 uM incubated for 16 hrs by Western blot analysis relative to control", "type": "cell-based"}, "[13]": {"biological_target": "T3, von Hippel-Lindau disease tumor suppressor/Bromodomain-containing protein 9 (Homo sapiens)", "assay": "PROTAC activity at VHL/BRD9 in human HeLa cells assessed as protein degradation at 1 uM incubated for 4 hrs by Western blot analysis relative to control", "type": "cell-based", "how_it_was_run": "as §3"}, "[14]": {"biological_target": "T3, von Hippel-Lindau disease tumor suppressor/Bromodomain-containing protein 9 (Homo sapiens)", "assay": "PROTAC activity at VHL/BRD9 in human HeLa cells assessed as maximal protein degradation at 10 uM incubated for 4 hrs by Western blot analysis relative to control", "type": "cell-based", "how_it_was_run": "as §3"}, "[15]": {"biological_target": "T3, von Hippel-Lindau disease tumor suppressor/Bromodomain-containing protein 9 (Homo sapiens)", "assay": "PROTAC activity at VHL/BRD9 in human HeLa cells assessed as apparent half-life of BRD9 at 1 uM", "type": "cell-based"}, "[16]": {"biological_target": "T3, von Hippel-Lindau disease tumor suppressor/Bromodomain-containing protein 9 (Homo sapiens)", "assay": "PROTAC activity at VHL/BRD9 in human HeLa cells assessed as BRD9 protein degradation at 1 uM incubated for 4 hrs by Western blot analysis relative to control", "type": "cell-based", "how_it_was_run": "as §3"}, "[17]": {"biological_target": "T3, von Hippel-Lindau disease tumor suppressor/Bromodomain-containing protein 9 (Homo sapiens)", "assay": "PROTAC activity at VHL/BRD9 in human HeLa cells assessed as BRD9 protein degradation at 1 uM incubated for 8 hrs by Western blot analysis", "type": "cell-based", "how_it_was_run": "as §3"}, "[18]": {"biological_target": "T3, von Hippel-Lindau disease tumor suppressor/Bromodomain-containing protein 9 (Homo sapiens)", "assay": "PROTAC activity at VHL/BRD9 in human Ri-1 cells assessed as remaining BRD9 protein level at 1 uM incubated for 2 hrs by Western blot analysis relative to control", "type": "cell-based", "how_it_was_run": "(§4)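 Ri-1 cells exposed to compound for the stated time before harvest; BRD9, BRD7 and β-actin measured by Western blot, band intensities quantified and set against DMSO-treated control.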"}, "[19]": {"biological_target": "T4, von Hippel-Lindau disease tumor suppressor/Bromodomain-containing protein 7 (Homo sapiens)", "assay": "PROTAC activity at VHL/BRD7 in human Ri-1 cells assessed as remaining BRD7 protein level at 1 uM incubated for 2 hrs by Western blot analysis relative to control", "type": "cell-based"}, "[20]": {"biological_target": "T3, von Hippel-Lindau disease tumor suppressor/Bromodomain-containing protein 9 (Homo sapiens)", "assay": "PROTAC activity at VHL/BRD9 in human Ri-1 cells assessed as remaining BRD9 protein level at 1 uM incubated for 8 hrs by Western blot analysis relative to control", "type": "cell-based", "how_it_was_run": "as §4"}, "[21]": {"biological_target": "T4, von Hippel-Lindau disease tumor suppressor/Bromodomain-containing protein 7 (Homo sapiens)", "assay": "PROTAC activity at VHL/BRD7 in human Ri-1 cells assessed as remaining BRD7 protein level at 1 uM incubated for 8 hrs by Western blot analysis relative to control", "type": "cell-based"}, "[22]": {"biological_target": "T5, Von Hippel-Lindau disease tumor suppressor/Elongin B/Elongin C (Homo sapiens) (UniProt P40337+Q15370+Q15369)", "T5 sequence (P40337 whole entry, looked up)": "as the sequence (P40337 whole entry, looked up) above", "T5 sequence (Q15369 whole entry, looked up)": "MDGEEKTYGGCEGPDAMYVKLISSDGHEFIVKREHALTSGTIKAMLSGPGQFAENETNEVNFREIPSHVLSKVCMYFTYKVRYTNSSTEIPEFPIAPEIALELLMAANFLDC", "T5 sequence (Q15370 whole entry, looked up)": "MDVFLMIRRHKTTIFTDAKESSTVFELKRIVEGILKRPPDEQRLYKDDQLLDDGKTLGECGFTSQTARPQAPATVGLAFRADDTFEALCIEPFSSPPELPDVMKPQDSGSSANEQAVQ", "assay": "Co-operative binding affinity to 6His-tagged human VHL/ElonginC/ElonginB expressed in Escherichia coli BL21 (DE3) cells assessed as total gibb's free energy change in the presence of BRD9-BD as complex with compound by ITC analysis"}, "[23]": {"biological_target": "T5, Von Hippel-Lindau disease tumor suppressor/Elongin B/Elongin C (Homo sapiens)", "assay": "Co-operative binding affinity to 6His-tagged human VHL/ElonginC/ElonginB expressed in Escherichia coli BL21 (DE3) cells assessed as maximal intensity in the presence of BRD9-BD as complex with compound incubated for 1 hrs by AlphaLISA proximity assay"}},
  "note": "Calls of active or inactive are those of the source. The rule behind the calls is not given here.",
  "data": [
    {"smiles": "COc1cc(-c2cn(C)c(=O)c3cnccc23)cc(OC)c1CN1CCN(CCOCCOCC(=O)NCCNc2cccc3c2C(=O)N(C2CCC(=O)NC2=O)C3=O)CC1", "note": "(centres undefined)", "values": [
      {"measurement": "IC50", "setting": "A204", "result": 0.305, "unit": "µM"},
      {"measurement": "Activity", "setting": "[1]", "result": 6, "unit": "%"},
      {"measurement": "Activity", "setting": "[2]", "result": 7, "unit": "%"},
      {"measurement": "Activity", "setting": "[3]", "result": 81, "unit": "%"},
      {"measurement": "Activity", "setting": "[4]", "result": 97, "unit": "%"},
      {"measurement": "Activity", "setting": "[5]", "result": 5, "unit": "%"},
      {"measurement": "Activity", "setting": "[6]", "result": 158, "unit": "%"},
      {"measurement": "Activity", "setting": "[7]", "result": 2, "unit": "%"},
      {"measurement": "Activity", "setting": "[8]", "result": 225, "unit": "%"}
    ]},
    {"smiles": "Cc1ncsc1-c1ccc(CNC(=O)[C@@H]2C[C@@H](O)CN2C(=O)[C@@H](NC(=O)COCCOCCOCCNC(=O)C[C@@H]2N=C(c3ccc(Cl)cc3)c3c(sc(C)c3C)-n3c(C)nnc32)C(C)(C)C)cc1", "values": [
      {"measurement": "deltaG", "setting": "[9]", "result": -92.9, "unit": "kJ/mol"}
    ]},
    {"smiles": "COc1cc(-c2cn(C)c(=O)c3cnccc23)cc(OC)c1CN1CCN(CCOCCOCCOc2cc(-c3scnc3C)ccc2CNC(=O)[C@@H]2C[C@@H](O)CN2C(=O)[C@@H](NC(=O)C2(F)CC2)C(C)(C)C)CC1", "values": [
      {"measurement": "Activity", "setting": "[10]", "result": 36, "unit": "%"},
      {"measurement": "Activity", "setting": "[11]", "result": 7, "unit": "%"},
      {"measurement": "Activity", "setting": "[12]", "result": 90, "unit": "%"},
      {"measurement": "Activity", "setting": "[13]", "result": 60, "unit": "%"},
      {"measurement": "Emax", "setting": "[14]", "result": 80, "unit": "%"},
      {"measurement": "T1/2", "setting": "[15]", "result": 3.47, "unit": "h"},
      {"measurement": "Activity", "setting": "[16]", "result": "> 50", "unit": "%"},
      {"measurement": "Activity", "setting": "[17]", "result": "Active"},
      {"measurement": "Activity", "setting": "[18]", "result": 68, "unit": "%"},
      {"measurement": "Activity", "setting": "[19]", "result": 127, "unit": "%"},
      {"measurement": "Activity", "setting": "[20]", "result": 100, "unit": "%"},
      {"measurement": "Activity", "setting": "[21]", "result": 145, "unit": "%"},
      {"measurement": "deltaG", "setting": "[22]", "result": -86.6, "unit": "kJ/mol"},
      {"measurement": "Activity", "setting": "[23]", "result": "1.56 10^6No_unit"}
    ]}
  ]
}
